Test results reported in ChEMBL document CHEMBL2176955, “Discovery of the macrocycle 11-(2-pyrrolidin-1-yl-ethoxy)-14,19-dioxa-5,7,26-triaza-tetracyclo[19.3.1.1(2,6).1(8,12)]heptacosa-1(25),2(26),3,5,8,10,12(27),16,21,23-decaene (SB1518), a potent Janus kinase 2/fms-like tyrosine kinase-3 (JAK2/FLT3) inhibitor for the treatment of myelofibrosis and …” (J Med Chem, 2011).

Legend:
[1] = Antitumor activity against mouse BA/F3 cells harboring JAK2 V617F mutant allografted in athymic BALB/c nude mouse assessed as normalization of spleen weight at 150 mg/kg, po bid administered on day 4 post inoculation for 13 consecutive days measured on day 13 relative to vehicle-treated control; assay type: functional, BaF3
Procedure, shortened: (§1)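 Female BALB/c nude mice given 2 × 10⁶ Ba/F3-JAK2 V617F cells by tail vein in serum-free medium. Oral dosing twice daily at 75 or 150 mg/kg (free base) from day 4 for 13 days, 8 mice per group, 4 naive baseline mice. Spleens and livers weighed at sacrifice; ANOVA with Dunnett's test.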

[2] = Antitumor activity against mouse BA/F3 cells harboring JAK2 V617F mutant allografted in athymic BALB/c nude mouse assessed as normalization of liver weight at 150 mg/kg, po bid administered on day 4 post inoculation for 13 consecutive days measured on day 13 relative to vehicle-treated control; assay type: functional, BaF3; procedure, shortened: as §1
Cytochrome P450 1A2 = target: T1, Cytochrome P450 1A2 (Homo sapiens, UniProt P05177); assay: Inhibition of CYP1A2 in human liver microsomes assessed as decrease in formation of resorufin from ethoxyresorufin substrate after 5 mins by LC-MS/MS; assay type: ADME, Microsome
T1 sequence (P05177 whole entry): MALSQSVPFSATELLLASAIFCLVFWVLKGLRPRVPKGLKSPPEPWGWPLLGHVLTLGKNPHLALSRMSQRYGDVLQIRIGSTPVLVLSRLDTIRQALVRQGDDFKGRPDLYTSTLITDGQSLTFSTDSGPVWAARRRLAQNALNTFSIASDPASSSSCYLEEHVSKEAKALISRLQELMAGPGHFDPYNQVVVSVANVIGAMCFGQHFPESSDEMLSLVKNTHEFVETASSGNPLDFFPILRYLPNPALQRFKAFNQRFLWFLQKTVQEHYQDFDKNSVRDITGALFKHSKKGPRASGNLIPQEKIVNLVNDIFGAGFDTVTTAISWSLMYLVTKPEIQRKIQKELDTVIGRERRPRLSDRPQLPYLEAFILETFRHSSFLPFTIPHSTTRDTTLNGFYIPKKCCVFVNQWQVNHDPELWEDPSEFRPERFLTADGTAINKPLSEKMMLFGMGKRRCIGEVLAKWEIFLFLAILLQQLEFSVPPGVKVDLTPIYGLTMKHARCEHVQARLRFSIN
Procedure, shortened: (§2)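 Human liver microsomes with 1 mM NADPH at 37 °C. Test compound at 0.05–25 μM (final DMSO 0.35%). Conditions per isoform: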

MV4-11 [3] = assay: Antitumor activity against human MV4-11 cells harboring FLT3 ITD xenografted in athymic BALB/c nude mouse assessed as survival at 50 mg/kg, po qd administered for 21 consecutive days measured up to 55 days ( Rvb = 33 days ); assay type: functional
[4] = Apparent permeability from apical to basolateral side in human Caco2 cells at 5 uM after 2 hrs by LC/MS analysis at pH 7.4; assay type: ADME, cell-based; settings: Caco-2, pH 7.4
Procedure, shortened: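 Compound at 5 μM in HBSS (DMSO <1%) applied apically or basolaterally to 21–28 day Caco-2 monolayers, both sides pH 7.4. Both sides sampled at 2 h, LC/MS quantitation with 4-point calibration. Monolayer integrity checked by TEER (450–650 Ωcm²) and Lucifer Yellow.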

CYP3A4 = CYP3A4 (Homo sapiens, UniProt P08684); assay: Inhibition of CYP3A4 in human liver microsomes assessed as decrease in formation of 1-hydroxymidazolam from midazolam substrate at 5 uM after 5 mins by LC-MS/MS; assay type: ADME, Microsome; settings: probe midazolam; procedure, shortened: as §2
MV4-11 [5] = assay: Antitumor activity against human MV4-11 cells harboring FLT3 ITD xenografted in athymic BALB/c nude mouse assessed as survival at 25 mg/kg, po qd administered for 21 consecutive days measured up to 55 days ( Rvb = 33 days ); assay type: functional
[6] = Plasma protein binding in human at 1000 ng/ml by equilibrium dialysis assay; assay type: ADME, cell-free; settings: read-out: PPB (converted)
Procedure, shortened: (§3)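 Equilibrium dialysis of mouse, dog or human plasma spiked to 1000 ng/mL against PBS, 4 h at 37 °C. The buffer side was extracted with MTBE in triplicate and analysed by LC/MS/MS.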

[7] = target: Cyclin-dependent kinase 2/cyclin A (Homo sapiens, UniProt P24941); assay: Inhibition of recombinant CDK2/Cyclin A using RbinG as substrate after 2 hrs by luminescence assay; assay type: protein-complex assay
[8] = Tmax in Beagle dog at 3 mg/kg, po administered via gelatin capsule as single dose; assay type: ADME, organism-based, Canis lupus familiaris; parameters: dose 3 mg/kg, route oral; settings: in vivo
[9] = AUC (0 to 8 hrs) in Wistar rat at 10 mg/kg, po administered as single dose; assay type: ADME, organism-based; parameters: time < 8 hr, dose 10 mg/kg, route oral; settings: plasma
[10] = AUC (0 to 8 hrs) in BALB/c mouse at 30 mg/kg, po administered as single dose; assay type: ADME, organism-based; parameters: time < 8 hr, dose 30 mg/kg, route oral; settings: plasma
[11] = Antiproliferative activity against mouse BA/F3 cells harboring JAK2 V617F mutation assessed as cell viability after 48 hrs by Cell titer Glo assay; assay type: functional; settings: BaF3, 48 h
[12] = Cmax in Beagle dog at 3 mg/kg, po administered via gelatin capsule as single dose; assay type: ADME, organism-based, Canis lupus familiaris; parameters: dose 3 mg/kg, route oral; settings: in vivo
[13] = Oral bioavailability in BALB/c mouse at 30 mg/kg, administered as single dose; assay type: ADME, organism-based; settings: in vivo
[14] = Plasma protein binding in dog at 1000 ng/ml by LC/MS/MS analysis; assay type: ADME, cell-free, Canis lupus familiaris; settings: read-out: PPB (converted); procedure, shortened: as §3
[15] = AUC ( 0 to 8 hrs) in Beagle dog at 3 mg/kg, po administered via gelatin capsule as single dose; assay type: ADME, organism-based, Canis lupus familiaris; parameters: time < 8 hr, dose 3 mg/kg, route oral; settings: plasma
[16] = Oral bioavailability in Beagle dog at 3 mg/kg, administered as single dose; assay type: ADME, organism-based, Canis lupus familiaris; settings: in vivo
[17] = Terminal half life in BALB/c mouse at 30 mg/kg, po administered as single dose; assay type: ADME, organism-based; parameters: dose 30 mg/kg, route oral; settings: in vivo, read-out: beta t1/2 (converted)
Cytochrome P450 2C9 = Cytochrome P450 2C9 (Homo sapiens, UniProt P11712); assay: Inhibition of CYP2C9 in human liver microsomes assessed as decrease in formation of 4-hydroxytolbutamide from tolbutamide substrate after 60 mins by LC-MS/MS; assay type: ADME, Microsome; procedure, shortened: as §2
[18] = Cmax in BALB/c mouse at 30 mg/kg, po administered as single dose; assay type: ADME, organism-based; parameters: dose 30 mg/kg, route oral; settings: in vivo
Mus musculus [19] = assay: Toxicity in athymic BALB/c nude mouse allografted with mouse BA/F3 cells harboring JAK2 V617F mutant assessed as body weight loss at 75 and 150 mg/kg, po administered twice daily for 13 consecutive days starting from day 4 post challenge relative to control; settings: in vivo
[20] = target: Tyrosine-protein kinase JAK1 (Homo sapiens, UniProt P23458); assay: Inhibition of recombinant JAK1 using Poly (Glu,Ala,Tyr) as substrate after 2 hrs by luminescence assay
Procedure, shortened: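 Luciferase-coupled ATP-depletion luminescence assay in 50 mM Hepes pH 7.5 with MgCl₂, MnCl₂, BGP, DTT and orthovanadate, 2 h at room temperature. Conditions per target: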

[21] = Cmax in Wistar rat at 10 mg/kg, po administered as single dose; assay type: ADME, organism-based; parameters: dose 10 mg/kg, route oral; settings: in vivo
[22] = Terminal half life in Beagle dog at 3 mg/kg, po administered via gelatin capsule as single dose; assay type: ADME, organism-based, Canis lupus familiaris; parameters: dose 3 mg/kg, route oral; settings: in vivo, read-out: beta t1/2 (converted)
physchem = settings: phosphate buffer saline, pH 7
Cytochrome P450 2C19 = Cytochrome P450 2C19 (Homo sapiens, UniProt P33261); assay: Inhibition of CYP2C19 in human liver microsomes assessed as decrease in formation of 4-hydroxymephenytoin from mephenytoin substrate after 60 mins by LC-MS/MS; assay type: ADME, Microsome; procedure, shortened: as §2
[23] = Oral bioavailability in Wistar rat at 10 mg/kg, administered as single dose; assay type: ADME, organism-based; settings: in vivo
Mus musculus [24] = assay: Toxicity in athymic BALB/c nude mouse allografted with mouse BA/F3 cells harboring JAK2 V617F mutant assessed as body weight loss at 75 mg/kg, po administered twice daily for 13 consecutive days starting from day 4 post challenge relative to control; assay type: organism-based, BaF3; parameters: dose 75 mg/kg, route oral; settings: in vivo
[25] = target: Non-receptor tyrosine-protein kinase TYK2 (Homo sapiens, UniProt P29597); assay: Inhibition of recombinant TYK2
Mus musculus [26] = assay: Toxicity in athymic BALB/c nude mouse xenografted with human MV4-11 cells harboring FLT3 ITD assessed as body weight loss at 50 to 100 mg/kg, po qd administered for 21 consecutive days measured up to 55 days relative to control; assay type: organism-based; parameters: dose 50-100 mg/kg, route oral; settings: in vivo, 1320 h
Procedure, shortened: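 Female BALB/c nude mice implanted subcutaneously in right flank with 1 × 10⁷ MV4-11 cells in Matrigel 1:1. At about 130 mm³, oral once-daily dosing at 25, 50 or 100 mg/kg (free base) for 21 days, 8–10 mice per group. Tumours followed to day 55 or 1000 mm³; body weight assessed at termination.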

in vitro = settings: PAMPA
CYP2D6 = CYP2D6 (Homo sapiens, UniProt P10635); assay: Inhibition of CYP2D6 in human liver microsomes assessed as decrease in formation of dextrorphan from dextromethorphan substrate at 5 uM after 30 mins by LC-MS/MS; assay type: ADME, Microsome; settings: probe dextromethorphan; procedure, shortened: as §2
[27] = Terminal half life in Wistar rat at 10 mg/kg, po administered as single dose; assay type: ADME, organism-based; parameters: dose 10 mg/kg, route oral; settings: in vivo, read-out: beta t1/2 (converted)
[28] = Plasma protein binding in mouse at 1000 ng/ml by LC/MS/MS analysis; assay type: ADME, cell-free; settings: read-out: PPB (converted); procedure, shortened: as §3
[29] = Half life in rat liver microsomes at 5 uM by LC/MS/MS analysis; assay type: ADME, Microsome
Procedure, shortened: (§4)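 Compound at 5 μM incubated at 37 °C with dog or rat liver microsomes (~0.87 mg/mL) in 50 mM potassium phosphate pH 7.4 with NADPH regenerating system.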

MV4-11 [30] = assay: Antiproliferative activity against human MV4-11 cells harboring FLT3 […] mutant assessed as cell viability after 48 hrs by Cell titer Glo assay; assay type: functional; settings: MV4-11, 48 h
[31] = Half life in dog liver microsomes at 5 uM by LC/MS/MS analysis; assay type: ADME, Canis lupus familiaris, Microsome; procedure, shortened: as §4
MV4-11 [32] = assay: Antitumor activity against human MV4-11 cells harboring FLT3 ITD xenografted in athymic BALB/c nude mouse assessed as survival at 100 mg/kg, po qd administered for 21 consecutive days measured up to 55 days ( Rvb = 33 days ); assay type: functional

Sequence of Cytochrome P450 2C19 (P33261 whole entry): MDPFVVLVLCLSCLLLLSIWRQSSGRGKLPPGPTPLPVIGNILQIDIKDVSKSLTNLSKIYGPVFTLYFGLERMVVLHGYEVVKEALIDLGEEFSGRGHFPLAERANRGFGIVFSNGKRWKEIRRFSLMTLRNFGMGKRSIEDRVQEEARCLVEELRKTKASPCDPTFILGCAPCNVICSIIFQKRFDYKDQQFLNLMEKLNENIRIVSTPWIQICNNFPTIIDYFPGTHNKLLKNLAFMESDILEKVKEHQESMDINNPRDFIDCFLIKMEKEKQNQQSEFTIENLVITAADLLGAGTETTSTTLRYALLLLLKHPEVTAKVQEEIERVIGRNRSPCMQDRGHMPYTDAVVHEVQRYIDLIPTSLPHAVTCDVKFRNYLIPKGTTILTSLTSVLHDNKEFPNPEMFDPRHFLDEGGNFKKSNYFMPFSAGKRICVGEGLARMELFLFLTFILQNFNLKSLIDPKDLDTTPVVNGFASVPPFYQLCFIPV
Sequence of Tyrosine-protein kinase JAK1 (P23458 whole entry): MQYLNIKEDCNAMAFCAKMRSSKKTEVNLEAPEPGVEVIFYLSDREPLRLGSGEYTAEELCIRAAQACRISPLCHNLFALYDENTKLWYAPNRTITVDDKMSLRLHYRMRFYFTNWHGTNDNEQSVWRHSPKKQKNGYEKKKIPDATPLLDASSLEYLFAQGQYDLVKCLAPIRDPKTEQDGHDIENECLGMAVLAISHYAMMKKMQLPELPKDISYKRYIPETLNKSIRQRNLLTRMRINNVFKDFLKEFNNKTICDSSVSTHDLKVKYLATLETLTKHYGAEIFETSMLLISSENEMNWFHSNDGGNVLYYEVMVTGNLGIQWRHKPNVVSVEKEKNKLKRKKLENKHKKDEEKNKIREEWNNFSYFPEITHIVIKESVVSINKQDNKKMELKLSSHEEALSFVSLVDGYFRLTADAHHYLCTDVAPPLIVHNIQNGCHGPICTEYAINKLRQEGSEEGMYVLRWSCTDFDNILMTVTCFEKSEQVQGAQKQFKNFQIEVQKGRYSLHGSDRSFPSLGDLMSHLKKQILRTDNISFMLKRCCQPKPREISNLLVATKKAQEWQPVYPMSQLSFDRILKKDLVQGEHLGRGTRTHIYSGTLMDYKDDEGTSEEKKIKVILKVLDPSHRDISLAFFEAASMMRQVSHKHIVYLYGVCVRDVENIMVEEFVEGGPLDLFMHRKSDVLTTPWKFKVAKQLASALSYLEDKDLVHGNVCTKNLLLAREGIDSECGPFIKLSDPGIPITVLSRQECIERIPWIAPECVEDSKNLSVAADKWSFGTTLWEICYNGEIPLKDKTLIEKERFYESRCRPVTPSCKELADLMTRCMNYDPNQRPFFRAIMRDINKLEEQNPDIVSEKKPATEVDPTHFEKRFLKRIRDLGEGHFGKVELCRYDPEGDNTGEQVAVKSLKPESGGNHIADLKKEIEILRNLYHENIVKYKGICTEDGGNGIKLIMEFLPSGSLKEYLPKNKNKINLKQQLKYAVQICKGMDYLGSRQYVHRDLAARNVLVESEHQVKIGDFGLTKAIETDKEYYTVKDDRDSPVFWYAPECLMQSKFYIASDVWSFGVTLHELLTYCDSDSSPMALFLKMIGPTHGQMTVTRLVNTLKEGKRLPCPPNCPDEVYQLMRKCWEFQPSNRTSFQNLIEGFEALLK
Sequence of Cytochrome P450 2C9 (P11712 whole entry): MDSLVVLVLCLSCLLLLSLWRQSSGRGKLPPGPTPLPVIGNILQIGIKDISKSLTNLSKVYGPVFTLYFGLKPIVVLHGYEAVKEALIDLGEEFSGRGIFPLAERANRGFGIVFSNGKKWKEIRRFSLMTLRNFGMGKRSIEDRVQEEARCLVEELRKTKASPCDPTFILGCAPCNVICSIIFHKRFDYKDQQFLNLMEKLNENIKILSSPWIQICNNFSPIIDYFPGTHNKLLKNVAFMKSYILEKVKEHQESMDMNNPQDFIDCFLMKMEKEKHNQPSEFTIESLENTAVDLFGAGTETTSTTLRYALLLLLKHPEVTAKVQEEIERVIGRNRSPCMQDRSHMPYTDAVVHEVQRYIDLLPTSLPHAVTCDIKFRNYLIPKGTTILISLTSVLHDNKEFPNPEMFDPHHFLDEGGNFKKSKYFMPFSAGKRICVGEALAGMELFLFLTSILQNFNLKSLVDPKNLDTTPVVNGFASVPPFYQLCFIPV
Sequence of Non-receptor tyrosine-protein kinase TYK2 (P29597 whole entry): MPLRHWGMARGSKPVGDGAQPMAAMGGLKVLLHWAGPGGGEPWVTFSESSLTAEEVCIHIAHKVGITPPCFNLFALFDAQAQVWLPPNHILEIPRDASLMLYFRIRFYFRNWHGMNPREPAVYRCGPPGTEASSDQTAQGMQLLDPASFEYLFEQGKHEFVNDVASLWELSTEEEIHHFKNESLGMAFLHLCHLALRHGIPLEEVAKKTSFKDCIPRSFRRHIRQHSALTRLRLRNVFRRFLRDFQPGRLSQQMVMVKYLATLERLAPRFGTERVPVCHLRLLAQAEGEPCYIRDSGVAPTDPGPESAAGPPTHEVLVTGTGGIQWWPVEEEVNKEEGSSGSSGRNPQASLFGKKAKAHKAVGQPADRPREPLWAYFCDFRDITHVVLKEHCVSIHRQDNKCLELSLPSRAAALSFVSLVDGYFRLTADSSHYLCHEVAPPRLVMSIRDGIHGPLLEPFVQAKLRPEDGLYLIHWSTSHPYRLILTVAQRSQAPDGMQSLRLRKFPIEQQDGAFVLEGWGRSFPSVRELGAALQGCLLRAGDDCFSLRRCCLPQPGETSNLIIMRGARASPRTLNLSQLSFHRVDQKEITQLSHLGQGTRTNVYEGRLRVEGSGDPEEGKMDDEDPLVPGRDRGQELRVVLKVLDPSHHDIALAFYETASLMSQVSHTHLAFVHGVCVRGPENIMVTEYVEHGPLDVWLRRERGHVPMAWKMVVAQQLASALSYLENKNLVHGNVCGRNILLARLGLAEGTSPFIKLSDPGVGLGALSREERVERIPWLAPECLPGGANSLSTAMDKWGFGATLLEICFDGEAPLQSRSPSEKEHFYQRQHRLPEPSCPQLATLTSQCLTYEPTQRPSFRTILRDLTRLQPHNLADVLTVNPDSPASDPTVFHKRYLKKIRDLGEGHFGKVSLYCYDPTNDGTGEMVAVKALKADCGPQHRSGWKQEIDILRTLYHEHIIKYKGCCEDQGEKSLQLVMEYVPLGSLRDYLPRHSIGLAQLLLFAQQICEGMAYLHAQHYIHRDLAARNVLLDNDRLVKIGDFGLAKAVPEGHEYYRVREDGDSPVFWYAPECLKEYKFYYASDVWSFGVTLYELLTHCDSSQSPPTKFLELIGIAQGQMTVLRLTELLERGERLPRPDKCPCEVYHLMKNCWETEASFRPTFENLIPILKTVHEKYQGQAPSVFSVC
Sequence of CYP3A4 (P08684 whole entry): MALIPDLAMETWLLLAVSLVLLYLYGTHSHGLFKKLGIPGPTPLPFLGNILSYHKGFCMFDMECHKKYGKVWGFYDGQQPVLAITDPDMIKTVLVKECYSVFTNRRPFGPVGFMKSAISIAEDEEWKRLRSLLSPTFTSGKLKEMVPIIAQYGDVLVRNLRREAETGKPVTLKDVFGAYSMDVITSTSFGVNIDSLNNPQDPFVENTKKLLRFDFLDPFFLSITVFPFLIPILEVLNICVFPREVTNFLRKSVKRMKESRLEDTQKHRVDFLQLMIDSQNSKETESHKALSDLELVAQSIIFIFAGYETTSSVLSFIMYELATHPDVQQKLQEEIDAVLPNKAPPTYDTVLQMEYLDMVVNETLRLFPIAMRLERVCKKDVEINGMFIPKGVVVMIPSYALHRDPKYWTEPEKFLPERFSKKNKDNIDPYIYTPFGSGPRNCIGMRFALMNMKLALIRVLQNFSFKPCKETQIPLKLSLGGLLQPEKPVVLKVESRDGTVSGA
Sequence of CYP2D6 (P10635 whole entry): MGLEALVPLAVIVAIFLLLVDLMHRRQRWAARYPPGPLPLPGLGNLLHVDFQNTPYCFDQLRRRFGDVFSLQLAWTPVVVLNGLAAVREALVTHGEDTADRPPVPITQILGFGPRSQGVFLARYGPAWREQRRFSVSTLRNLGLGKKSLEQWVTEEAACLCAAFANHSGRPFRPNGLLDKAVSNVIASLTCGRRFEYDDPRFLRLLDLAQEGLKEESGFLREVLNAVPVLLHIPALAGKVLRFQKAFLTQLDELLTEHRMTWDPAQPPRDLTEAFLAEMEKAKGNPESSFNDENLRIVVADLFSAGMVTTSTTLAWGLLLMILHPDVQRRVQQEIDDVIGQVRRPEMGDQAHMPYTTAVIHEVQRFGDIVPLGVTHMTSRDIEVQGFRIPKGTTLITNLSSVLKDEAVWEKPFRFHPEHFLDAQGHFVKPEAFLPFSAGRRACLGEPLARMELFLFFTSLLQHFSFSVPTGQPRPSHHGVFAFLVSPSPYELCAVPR

SMILES: C1=CCOCc2cc(ccc2OCCN2CCCC2)Nc2nccc(n2)-c2cccc(c2)COC1.Cl (mixture of isomers)
- Activity [1]: 42%
- Activity [2]: 99%

SMILES: C1=N/C2=N/c3ccc(OCCN4CCCC4)c(c3)COC/C=C/COCc3cccc(c3)C(=C1)N2 (mixture of isomers) [PACRITINIB]
- IC50 (Cytochrome P450 1A2): > 5000 nM
- Survival (MV4-11 [3]): 55 days
- Papp A→B at 2 h, 5 µM [4]: 16 ×10⁻⁶ cm/s
- inhibition at 5 min, 5 µM (CYP3A4): 20%
- Survival (MV4-11 [5]): 35 days
- fraction unbound at 1000 ng/ml [6]: 0.0012
- IC50 [7]: 3900 nM
- Tmax [8]: 2 h
- AUC(0-t) at 8 h [9]: 599 ng·h/mL
- AUC(0-t) at 8 h [10]: 399 ng·h/mL
- GI50 [11]: 160 nM
- Cmax [12]: 11.5 ng/mL
- bioavailability [13]: 39%
- fraction unbound at 1000 ng/ml [14]: 0.0037
- AUC(0-t) at 8 h [15]: 53 ng·h/mL
- bioavailability [16]: 24%
- half-life [17]: 0.84 h
- IC50 (Cytochrome P450 2C9): > 5000 nM
- Cmax [18]: 292 ng/mL
- Activity (Mus musculus [19]): Non-toxic
- IC50 [20]: 1280 nM
- Cmax [21]: 114 ng/mL
- half-life [22]: 3.4 h
- solubility (physchem): > 150 µg/mL
- IC50 (Cytochrome P450 2C19): > 5000 nM
- bioavailability [23]: 10%
- Activity (Mus musculus [24]): Non-toxic
- IC50 [25]: 50 nM
- Activity (Mus musculus [26]): Non-toxic
- Papp at 5 h, 1 µM (in vitro): 9.3 ×10⁻⁶ cm/s
- inhibition at 0.5 h, 5 µM (CYP2D6): 20%
- half-life [27]: 5.7 h
- fraction unbound at 1000 ng/ml [28]: 0.0059
- half-life at 5 µM [29]: 0.3 h
- GI50 (MV4-11 [30]): 47 nM
- half-life at 5 µM [31]: 0.683 h
- Survival (MV4-11 [32]): 55 days
